The nature of assay [1]: Inhibition of mouse full length GST-tagged BRAF V600E mutant using MEK1 as substrate incubated for 1 hr prior to substrate addition measured after 25 min by gel electrophoresis. The essentials:
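Kinase activity was read out as BRAF V600E-mediated phosphorylation of MEK. Results are given as IC50 values.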

Assay [2] is described as follows: Antiproliferative activity against human WM266.4 cells expressing BRAF V600E mutant after 24 hrs by MTT assay. To be noted: WM 266-4, 24 h. In kind it is functional. A general note: Tetrazolium dyes change colour on reduction, which living cells bring about.
In assay [3] the target is Epidermal growth factor receptor (Homo sapiens, UniProt P00533). Description: Inhibition of EGFR.
Sequence of Epidermal growth factor receptor (P00533 whole entry): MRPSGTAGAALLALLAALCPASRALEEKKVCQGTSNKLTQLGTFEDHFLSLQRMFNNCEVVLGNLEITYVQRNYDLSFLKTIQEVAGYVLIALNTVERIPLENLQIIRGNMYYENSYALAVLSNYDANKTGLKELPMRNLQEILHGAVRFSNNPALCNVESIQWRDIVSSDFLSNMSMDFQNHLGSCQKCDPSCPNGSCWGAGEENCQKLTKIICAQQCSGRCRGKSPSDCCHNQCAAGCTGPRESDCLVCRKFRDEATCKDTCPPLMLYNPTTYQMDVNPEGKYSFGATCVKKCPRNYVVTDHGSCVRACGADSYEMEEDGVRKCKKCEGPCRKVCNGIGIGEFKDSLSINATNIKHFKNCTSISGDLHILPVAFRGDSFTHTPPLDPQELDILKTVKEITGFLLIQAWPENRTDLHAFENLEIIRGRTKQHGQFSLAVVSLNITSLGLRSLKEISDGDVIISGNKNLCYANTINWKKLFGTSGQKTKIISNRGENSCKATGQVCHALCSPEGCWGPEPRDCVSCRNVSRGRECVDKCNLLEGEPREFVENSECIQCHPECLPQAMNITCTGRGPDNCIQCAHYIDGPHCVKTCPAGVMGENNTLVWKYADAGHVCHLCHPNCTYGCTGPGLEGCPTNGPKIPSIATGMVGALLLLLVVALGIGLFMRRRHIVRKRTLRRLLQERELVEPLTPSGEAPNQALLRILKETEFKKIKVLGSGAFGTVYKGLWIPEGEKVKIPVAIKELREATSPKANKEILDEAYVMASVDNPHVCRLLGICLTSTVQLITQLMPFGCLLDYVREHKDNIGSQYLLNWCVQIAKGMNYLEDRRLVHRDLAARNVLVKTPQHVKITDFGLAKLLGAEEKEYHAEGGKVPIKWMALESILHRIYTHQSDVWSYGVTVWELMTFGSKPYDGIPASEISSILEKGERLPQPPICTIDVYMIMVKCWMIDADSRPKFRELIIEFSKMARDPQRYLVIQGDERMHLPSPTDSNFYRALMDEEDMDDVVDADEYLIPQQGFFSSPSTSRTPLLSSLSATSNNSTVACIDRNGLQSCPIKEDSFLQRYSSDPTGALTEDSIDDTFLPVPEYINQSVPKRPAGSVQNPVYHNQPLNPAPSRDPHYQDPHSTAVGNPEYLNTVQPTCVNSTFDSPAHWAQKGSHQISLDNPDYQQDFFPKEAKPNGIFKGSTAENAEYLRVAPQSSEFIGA
The target of assay [4] is Vascular endothelial growth factor receptor 2 (Homo sapiens, UniProt P35968). Description: Inhibition of VEGFR2 using gastrin as substrate after 60 mins by immunofluorescence method.
Sequence of Vascular endothelial growth factor receptor 2 (P35968 whole entry): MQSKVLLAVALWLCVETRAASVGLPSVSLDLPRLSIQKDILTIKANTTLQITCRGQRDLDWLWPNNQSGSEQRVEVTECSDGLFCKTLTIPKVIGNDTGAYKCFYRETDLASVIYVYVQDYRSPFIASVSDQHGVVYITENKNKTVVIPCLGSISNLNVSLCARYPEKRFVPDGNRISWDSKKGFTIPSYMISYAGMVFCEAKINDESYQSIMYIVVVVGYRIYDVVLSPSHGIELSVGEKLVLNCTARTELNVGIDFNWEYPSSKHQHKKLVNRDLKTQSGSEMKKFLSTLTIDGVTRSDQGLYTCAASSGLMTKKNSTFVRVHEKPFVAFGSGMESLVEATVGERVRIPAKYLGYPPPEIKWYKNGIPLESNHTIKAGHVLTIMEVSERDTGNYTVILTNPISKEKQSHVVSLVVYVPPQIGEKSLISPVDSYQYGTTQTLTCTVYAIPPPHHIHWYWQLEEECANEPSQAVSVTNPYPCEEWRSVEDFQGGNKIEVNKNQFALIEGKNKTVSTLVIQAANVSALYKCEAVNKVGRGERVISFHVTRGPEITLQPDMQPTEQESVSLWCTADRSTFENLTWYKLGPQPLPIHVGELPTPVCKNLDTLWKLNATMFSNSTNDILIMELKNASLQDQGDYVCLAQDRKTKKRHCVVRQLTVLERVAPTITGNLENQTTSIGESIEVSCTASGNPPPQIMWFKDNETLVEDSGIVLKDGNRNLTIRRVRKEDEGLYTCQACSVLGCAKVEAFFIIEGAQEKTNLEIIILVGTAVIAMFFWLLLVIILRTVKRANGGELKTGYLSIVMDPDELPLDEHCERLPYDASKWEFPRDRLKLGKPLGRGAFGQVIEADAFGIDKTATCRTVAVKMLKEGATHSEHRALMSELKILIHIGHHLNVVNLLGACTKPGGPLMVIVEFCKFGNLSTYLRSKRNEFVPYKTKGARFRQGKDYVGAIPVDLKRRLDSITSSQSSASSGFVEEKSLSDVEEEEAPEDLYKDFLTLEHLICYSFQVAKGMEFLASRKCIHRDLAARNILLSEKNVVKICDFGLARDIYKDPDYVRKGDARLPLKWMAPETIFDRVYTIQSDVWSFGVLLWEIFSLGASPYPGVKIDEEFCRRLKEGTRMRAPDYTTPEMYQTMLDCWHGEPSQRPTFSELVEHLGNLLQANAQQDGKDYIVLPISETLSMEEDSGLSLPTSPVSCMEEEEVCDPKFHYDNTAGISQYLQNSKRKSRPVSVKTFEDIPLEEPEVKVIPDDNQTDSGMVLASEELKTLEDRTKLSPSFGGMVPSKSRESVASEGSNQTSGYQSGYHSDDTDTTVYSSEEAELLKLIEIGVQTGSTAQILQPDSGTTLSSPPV
Assay [5] deals with Serine/threonine-protein kinase B-raf (Homo sapiens, UniProt P15056, V600E). Description: Inhibition of BRAF V600E mutant in human WM266.4 cells assessed as inhibition of ERK1/2 phosphorylation by ELISA. It counts as cell-based. (In general: ELISA stands for enzyme-linked immunosorbent assay.)
Sequence of Serine/threonine-protein kinase B-raf (P15056 2-766 V600E limits assumed): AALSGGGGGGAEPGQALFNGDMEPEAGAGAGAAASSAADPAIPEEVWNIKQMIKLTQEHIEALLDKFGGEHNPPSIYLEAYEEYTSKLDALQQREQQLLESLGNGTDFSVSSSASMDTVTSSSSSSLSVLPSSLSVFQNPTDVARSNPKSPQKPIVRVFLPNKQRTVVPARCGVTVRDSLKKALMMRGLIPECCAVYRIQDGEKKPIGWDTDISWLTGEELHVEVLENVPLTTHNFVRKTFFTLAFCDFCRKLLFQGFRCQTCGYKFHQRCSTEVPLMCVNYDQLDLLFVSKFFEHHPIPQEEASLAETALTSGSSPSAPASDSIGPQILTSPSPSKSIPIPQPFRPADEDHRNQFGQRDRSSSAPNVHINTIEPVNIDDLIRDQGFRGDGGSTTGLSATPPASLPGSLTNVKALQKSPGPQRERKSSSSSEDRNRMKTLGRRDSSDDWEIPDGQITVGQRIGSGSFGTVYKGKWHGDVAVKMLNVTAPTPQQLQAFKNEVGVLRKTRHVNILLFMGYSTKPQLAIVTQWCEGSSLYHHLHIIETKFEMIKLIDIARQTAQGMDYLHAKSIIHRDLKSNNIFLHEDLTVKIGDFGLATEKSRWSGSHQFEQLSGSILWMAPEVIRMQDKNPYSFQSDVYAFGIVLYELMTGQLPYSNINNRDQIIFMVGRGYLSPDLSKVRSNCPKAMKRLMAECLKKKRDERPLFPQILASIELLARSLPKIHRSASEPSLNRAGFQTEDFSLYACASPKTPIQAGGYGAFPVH
The target in assay [6] is T1, Aurora kinase A (Homo sapiens, UniProt O14965).
T1 sequence (O14965 whole entry): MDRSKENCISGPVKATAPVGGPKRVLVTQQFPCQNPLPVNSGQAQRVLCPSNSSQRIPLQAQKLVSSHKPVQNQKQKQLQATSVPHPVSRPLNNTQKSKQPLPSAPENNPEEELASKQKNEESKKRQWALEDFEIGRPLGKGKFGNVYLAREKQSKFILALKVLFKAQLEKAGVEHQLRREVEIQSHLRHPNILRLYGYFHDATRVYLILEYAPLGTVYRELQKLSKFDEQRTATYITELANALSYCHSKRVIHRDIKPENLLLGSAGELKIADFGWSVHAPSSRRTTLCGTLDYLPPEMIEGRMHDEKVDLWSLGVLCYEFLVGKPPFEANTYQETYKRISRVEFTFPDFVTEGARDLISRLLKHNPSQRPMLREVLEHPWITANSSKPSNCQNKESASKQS
Description: Inhibition of human recombinant Aurora A kinase using PLK as substrate incubated for 15 mins prior to substrate addition measured after 60 mins by immunofluorescence method.

In assay [7] the target is Receptor tyrosine-protein kinase erbB-2 (Homo sapiens, UniProt P04626). Put plainly: Inhibition of HER2.
Sequence of Receptor tyrosine-protein kinase erbB-2 (P04626 whole entry): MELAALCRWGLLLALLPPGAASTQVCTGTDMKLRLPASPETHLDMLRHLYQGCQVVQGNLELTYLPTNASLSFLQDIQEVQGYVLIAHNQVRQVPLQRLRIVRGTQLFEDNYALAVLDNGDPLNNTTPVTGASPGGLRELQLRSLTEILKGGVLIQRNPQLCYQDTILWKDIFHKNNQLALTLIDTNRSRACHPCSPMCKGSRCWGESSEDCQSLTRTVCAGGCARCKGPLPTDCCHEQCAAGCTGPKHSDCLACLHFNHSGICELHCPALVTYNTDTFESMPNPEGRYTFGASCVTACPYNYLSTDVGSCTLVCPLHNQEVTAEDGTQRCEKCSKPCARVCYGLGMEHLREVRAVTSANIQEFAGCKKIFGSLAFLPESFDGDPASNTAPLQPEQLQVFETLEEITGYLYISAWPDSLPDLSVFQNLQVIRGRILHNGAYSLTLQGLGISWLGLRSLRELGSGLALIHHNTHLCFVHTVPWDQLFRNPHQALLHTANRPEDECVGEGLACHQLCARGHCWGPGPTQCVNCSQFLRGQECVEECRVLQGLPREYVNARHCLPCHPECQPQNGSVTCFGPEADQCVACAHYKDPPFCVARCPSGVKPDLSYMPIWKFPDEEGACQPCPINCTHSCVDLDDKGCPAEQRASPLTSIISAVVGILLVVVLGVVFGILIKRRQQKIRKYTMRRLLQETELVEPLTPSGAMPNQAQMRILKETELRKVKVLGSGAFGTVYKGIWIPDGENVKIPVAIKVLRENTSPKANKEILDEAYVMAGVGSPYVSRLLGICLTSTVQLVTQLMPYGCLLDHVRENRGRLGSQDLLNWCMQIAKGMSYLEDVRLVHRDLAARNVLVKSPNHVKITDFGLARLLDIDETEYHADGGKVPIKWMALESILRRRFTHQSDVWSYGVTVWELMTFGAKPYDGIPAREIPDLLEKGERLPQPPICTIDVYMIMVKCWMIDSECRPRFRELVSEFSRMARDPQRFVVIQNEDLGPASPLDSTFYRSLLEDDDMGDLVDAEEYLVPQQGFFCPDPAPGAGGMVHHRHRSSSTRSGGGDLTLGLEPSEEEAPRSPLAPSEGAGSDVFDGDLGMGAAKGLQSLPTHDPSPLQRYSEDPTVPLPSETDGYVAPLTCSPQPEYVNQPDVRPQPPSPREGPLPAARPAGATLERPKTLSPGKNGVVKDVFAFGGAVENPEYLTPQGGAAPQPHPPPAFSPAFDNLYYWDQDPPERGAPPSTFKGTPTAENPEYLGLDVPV
Assay [8] is described as follows: Inhibition of bovine FAK isolated from brain after 20 mins by turbidimetric analysis. Set-up: species or system Bos taurus.
Assay [9] can be described thus: Antiproliferative activity against human WM1361 cells expressing wild type BRAF after 24 hrs by MTT assay. It counts as functional, cell-based. The note with it: WM1361, 24 h.

In general, IC50 refers to the midpoint of a concentration-inhibition curve. For orientation: GI50 means the concentration giving 50% growth inhibition.

In assay [1], `COc1ccc(C2=NN(C(=O)c3ccc(Cl)cc3O)C(c3ccc(OCc4ccccc4)cc3)C2)cc1` (centres undefined) registered an IC50 of 5.01 µM. For the same compound, halving of growth in [2] (GI50) required 7.89 µM.
Consider `COc1ccc(C2=NN(C(=O)c3cc(OC)ccc3O)C(c3ccc(Br)cc3)C2)cc1` (centres undefined), for which, in assay [1], the half-inhibitory concentration (IC50) came to 6.94 µM. In [2], this compound registered a GI50 of 12.9 µM.
On the same counts, the results for `COc1ccc(C2=NN(C(=O)c3cc(Cl)ccc3O)C(c3ccc(Cl)cc3)C2)cc1` (centres undefined) are 0.57 µM and 1.52 µM.
Turning to `COc1ccc(C2=NN(C(=O)c3ccc(Cl)cc3O)C(c3ccc(Cl)cc3)C2)cc1` (centres undefined), the IC50 in [1] was 0.16 µM; in assay [3], 10.5 µM; in assay [4] it was > 25 µM; in [5], 0.81 µM; in assay [6] it was > 25 µM; in assay [7], > 25 µM. In addition, the half-inhibitory concentration (IC50) in [8] is > 25 µM. Also, the GI50 in assay [2] stood at 0.24 µM; in [9], 12.1 µM.
In [1], `COc1ccc(C2=NN(C(=O)c3cc(Br)ccc3O)C(c3ccc(Cl)cc3)C2)cc1` (centres undefined) showed a half-inhibitory concentration (IC50) of 1.21 µM. Besides, it took 2.39 µM to inhibit growth in assay [2] by half (GI50).
On the same counts, the results for `COc1ccc(C2=NN(C(=O)c3cc(I)ccc3O)C(c3ccc(Cl)cc3)C2)cc1` (centres undefined) are 1.3 µM and 3.27 µM.
Compound `COc1ccc(C2=NN(C(=O)c3cc(OC)ccc3O)C(c3ccc(Cl)cc3)C2)cc1` (centres undefined) displayed a half-inhibitory concentration (IC50) in [1] of 3.72 µM. The compound also came in with a GI50 in assay [2] of 5.04 µM.
For `COc1ccc(C2=NN(C(=O)c3cc(Cl)ccc3O)C(c3ccc(OCc4ccccc4)cc3)C2)cc1` (centres undefined) the same measures were 5.69 µM and 12.9 µM.
For `COc1ccc(C2=NN(C(=O)c3cc(Br)ccc3O)C(c3ccc(OCc4ccccc4)cc3)C2)cc1` (centres undefined) the same measures were 7.22 µM and 12.9 µM.
On the same counts, the results for `COc1ccc(C2=NN(C(=O)c3cc(I)ccc3O)C(c3ccc(OCc4ccccc4)cc3)C2)cc1` (centres undefined) are 5.9 µM and 13 µM.
The compound `COc1ccc(C2=NN(C(=O)c3cc(OC)ccc3O)C(c3ccc(OCc4ccccc4)cc3)C2)cc1` (centres undefined) displayed a half-inhibitory concentration (IC50) in assay [1] of 10.3 µM. The compound further had a GI50 in [2] of 13.9 µM.
For `COc1ccc(C2=NN(C(=O)c3cc(Cl)ccc3O)C(c3ccc(OC)cc3)C2)cc1` (centres undefined) the same measures were 9.3 µM and 12.6 µM.
`COc1ccc(C2=NN(C(=O)c3ccc(Cl)cc3O)C(c3ccc(OC)cc3)C2)cc1` (centres undefined) gave a half-inhibitory concentration (IC50) in assay [1] of 7.04 µM. This compound also came in with a concentration for 50% growth inhibition (GI50) in assay [2] of 13.3 µM.
On the same counts, the results for `COc1ccc(C2=NN(C(=O)c3cc(Br)ccc3O)C(c3ccc(OC)cc3)C2)cc1` (centres undefined) are 4.92 µM and 18.4 µM.
`COc1ccc(C2=NN(C(=O)c3cc(I)ccc3O)C(c3ccc(OC)cc3)C2)cc1` (centres undefined) yielded an IC50 in [1] of 13.3 µM. This compound also displayed a concentration for 50% growth inhibition (GI50) in [2] of 15.6 µM.
For `COc1ccc(C2=NN(C(=O)c3cc(OC)ccc3O)C(c3ccc(OC)cc3)C2)cc1` (centres undefined) the same measures were 8.38 µM and > 20 µM.
For `COc1ccc(C2=NN(C(=O)c3cc(Cl)ccc3O)C(c3ccc(Br)cc3)C2)cc1` (centres undefined) the same measures were 2.51 µM and 3.48 µM.
Take `COc1ccc(C2=NN(C(=O)c3ccc(Cl)cc3O)C(c3ccc(Br)cc3)C2)cc1` (centres undefined): the IC50 in assay [1] came out at 1.38 µM. Growth in [2] was halved (GI50) at 2.89 µM.
Take `COc1ccc(C2=NN(C(=O)c3cc(Br)ccc3O)C(c3ccc(Br)cc3)C2)cc1` (centres undefined): in assay [1], the IC50 came to 3.69 µM. This compound also came in with a GI50 in assay [2] of 7.4 µM.
For `COc1ccc(C2=NN(C(=O)c3cc(I)ccc3O)C(c3ccc(Br)cc3)C2)cc1` (centres undefined) the same measures were 4.1 µM and 7.35 µM.
In turn, `CNC(=O)c1cc(Oc2ccc(NC(=O)Nc3ccc(Cl)c(C(F)(F)F)c3)cc2)ccn1` [SORAFENIB] yielded a concentration for half-maximal inhibition (IC50) in [1] of 0.06 µM. Further, in [2], it took 8.1 µM to inhibit growth by half (GI50).

The record behind these values is ChEMBL document CHEMBL2157921, “Identification of novel 3,5-diarylpyrazoline derivatives containing salicylamide moiety as potential anti-melanoma agents” (Bioorg Med Chem Lett, 2012).
